For one data set, the species on record is Danio rerio. Nature of the data set: Ecotoxicity in fil1:EGFP transgenic zebrafish embryo up to 50 uM after 96 hrs by microscopic analysis. The class given is organism-based. Particulars: in vivo.
Data set [1] deals with MDA-MB-231. Briefly: Cell cycle arrest in human MDA-MB-231 cells assessed as accumulation at S phase at 5 uM after 72 hrs by propidium iodide staining based flow cytometry (reference value: 42.60%). It is filed as functional.
Data set [2] concerns MDA-MB-231. Nature of the data set: Antiproliferative activity against human MDA-MB-231 cells after 72 hrs by MTT assay. The class given is functional, cell-based. The essentials:
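MDA-MB-231 cells grown in DMEM with 10% FBS and penicillin/streptomycin at 37 °C under 5% CO2. Seeded at 5×10^3 cells/well for 24 h, then exposed to compound across a concentration range for 72 h. MTT (5 mg/mL in PBS) added for 5 h, formazan dissolved in DMSO, absorbance read at 570 nm. Three repeats.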
(In general: Tetrazolium assays rely on reduction of a dye to a coloured formazan, in cell work by metabolically active cells.)

Data set [3] deals with MDA-MB-231. Nature of the data set: Induction of DNA damage in human MDA-MB-231 cells assessed as increase in olive tail moment at 10 to 20 uM by comet assay. It is filed as functional, cell-based. The essentials:
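Neutral comet assay on cells treated with 0, 10 or 20 μM for 24 h. DNA stained with SYBR Green I and imaged by fluorescence microscopy. Olive tail moment measured on 50 randomly selected cells per slide.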

Data set [4] relates to MDA-MB-231. Nature of the data set: Induction of morphological changes in human MDA-MB-231 cells assessed as unevening of cell membrane surface with large and numerous particles at 5 to 20 uM after 72 hrs. It is filed as functional, cell-based.
Data set [5] deals with MDA-MB-231. Nature of the data set: Cell cycle arrest in human MDA-MB-231 cells assessed as accumulation at S phase at 10 uM after 72 hrs by propidium iodide staining based flow cytometry (reference value: 42.60%). The class given is functional. In general terms: Flow cytometry measures light scatter and fluorescence of single cells or particles in a stream.
For data set [6], the system named is MDA-MB-231. Nature of the data set: Induction of DNA damage in human MDA-MB-231 cells assessed as increase in gammaH2AX focal positive cells up to 20 uM after 24 hrs by SYBR Green1-staining based fluorescence microscopy. The class given is functional, cell-based.
In data set [7] the test system is MDA-MB-231. Nature of the data set: Antimetastasis activity in human MDA-MB-231 cells assessed as changes in cell morphology at 5 to 10 uM after 24 hrs by based laser confocal microscopy.
For data set [8], the system named is MDA-MB-231. Nature of the data set: Induction of DNA damage in human MDA-MB-231 cells assessed as up-regulation of gammaH2AX expression at 2 to 15 uM by Western blot analysis. It is filed as functional, cell-based. In general terms: Immunoblotting shows a protein as a band on a membrane.
Data set [9] has as its system MDA-MB-231. Briefly: Antiinvasive activity against human MDA-MB-231 cells assessed as reduction in number of black holes at 3 uM after 24 hrs by FITC-gelatin based confocal microscopy. The class given is functional, cell-based. The gist of the method:
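Coverslips coated with poly-L-lysine, fixed with glutaraldehyde, overlaid with 0.2% FITC-gelatin in PBS/2% sucrose and quenched with sodium borohydride. Cells (2×10^5/well) plated with 0, 3 or 6 μM at 37 °C for 24 h. Gelatin degradation, seen as nonfluorescent dark holes, imaged by laser confocal microscopy; F-actin counterstained with rhodamine-phalloidin.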

The subject of data set [10] is MDA-MB-231. Nature of the data set: Cell cycle arrest in human MDA-MB-231 cells assessed as accumulation at G2 phase at 5 uM after 72 hrs by propidium iodide staining based flow cytometry (reference value: 8%). The class given is functional.
Data set [11] relates to MDA-MB-231. Briefly: Induction of apoptosis in human MDA-MB-231 cells assessed as up-regulation of PARP expression at 5 to 15 uM after 72 hrs by Western blot analysis. It is filed as functional, cell-based. The essentials: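 Cells treated with 0, 5, 10 or 15 μM for 72 h. Lysates quantified by BCA, equal protein resolved on 10% tricine SDS-PAGE and transferred to nitrocellulose. Membranes blocked in 5% milk/TBST, then primary antibodies 1:1000 overnight at 4 °C and HRP secondary 1:2000 for 1 h at room temperature. Three independent experiments.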

Data set [12] has as its system MDA-MB-231. Briefly: Antitumor activity in human MDA-MB-231 cells xenografted in fil1:EGFP transgenic zebrafish sub-intestinal vessels assessed as reduction in tumor area at 5 uM measured every 24 hrs for 96 hrs by fluorescence microscopy. It is filed as functional, cell-based. The gist of the method:
(§1)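 Tg(fli1:EGFP) embryos at 48 hpf injected with 10–50 nL of DiI-labelled cells (~10^7 cells/mL in serum-free DMEM) into the perivitelline space near the subintestinal vessels. Ten embryos per well kept in 2 mL aquaculture water with 0 or 5 μM for 96 h. Imaged every 24 h by fluorescence microscopy; tumour area and trunk/tail fluorescence quantified, n=10/group, three experiments.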

The test system of data set [13] is MDA-MB-231. Nature of the data set: Antimetastasis activity in human MDA-MB-231 cells assessed reduction in number of paxillins at 5 to 10 uM after 24 hrs by immunofluorescence based assay.
The subject of data set [14] is MDA-MB-231. Nature of the data set: Antimigratory activity in human MDA-MB-231 cells at 3 uM up to 72 hrs by wound healing assay relative to control. The class given is functional. The gist of the method: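 Scratch assay: 1×10^5 cells/well grown to more than 80% confluence and wounded with a pipette tip. Cells then incubated with 0, 3 or 6 μM in serum-free DMEM for 72 h. The same field was imaged repeatedly over 3 days. Migration rate is wound filling, averaged over 10 fields; three independent experiments, mean ± SD.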

The test system of data set [15] is MDA-MB-231. Nature of the data set: Antiangiogenesis activity in human MDA-MB-231 cells xenografted in fil1:EGFP transgenic zebrafish sub-intestinal vessels assessed as inhibition of cell migration at 5 uM measured every 24 hrs for 96 hrs by fluorescence microscopy. It is filed as functional, cell-based. The essentials:
as §1

In data set [16] the test system is MDA-MB-231. Briefly: Cell cycle arrest in human MDA-MB-231 cells assessed as accumulation at G2 phase at 15 uM after 72 hrs by propidium iodide staining based flow cytometry (reference value: 8%). The class given is functional.
Data set [17] relates to MDA-MB-231. Nature of the data set: Induction of apoptosis in human MDA-MB-231 cells assessed as late apoptotic cells at 5 uM after 72 hrs by annexin-V/propidium iodide double staining based flow cytometry (reference value: 0.12%). The class given is functional.
Data set [18] relates to MDA-MB-231. Nature of the data set: Cell cycle arrest in human MDA-MB-231 cells assessed as accumulation at G1 phase at 10 uM after 72 hrs by propidium iodide staining based flow cytometry (reference value: 49.40%). It is filed as functional.

Active and inactive are the calls of the source. The rule behind the calls is not given here. Bounds are passed on as bounds.

Regarding `Cc1coc2c3ccc4c(c3c3[nH]c(-c5ccc(O)cc5)nc3c12)CCCC4(C)C`, the Activity entry in the data set listed under Danio rerio was “Non-Toxic”; in the data set on MDA-MB-231 [1], 46.41%; in the data set with MDA-MB-231 [2] it was “Dose-dependent effect”; with MDA-MB-231 [5], 51.5%; with MDA-MB-231 [10] it was 11.21%; in the data set on MDA-MB-231 [14], below 50%. The Activity was found to be 10.12% in the data set on MDA-MB-231 [16], 0.43% in the data set with MDA-MB-231 [17] and 35.49% in the data set with MDA-MB-231 [18]. Also, in the data set on MDA-MB-231 [2] (MDA-MB-231, 72 h), inhibition was half-maximal at 13.2 µM (IC50). Also, the result in the data set with MDA-MB-231 [3], in the data set on MDA-MB-231 [4], in the data set with MDA-MB-231 [6], in the data set with MDA-MB-231 [7], in the data set with MDA-MB-231 [8] and in the data set on MDA-MB-231 [9] was Active. In addition, the outcome in the data set on MDA-MB-231 [11], in the data set on MDA-MB-231 [12], in the data set with MDA-MB-231 [13] and with MDA-MB-231 [15] was Active.

The values above are taken from ChEMBL document CHEMBL4257580, “Tanshinone-IIA-Based Analogues of Imidazole Alkaloid Act as Potent Inhibitors To Block Breast Cancer Invasion and Metastasis in Vivo” (J Med Chem, 2018).
